ChEMBL document CHEMBL1938287, “Design and synthesis of inhaled p38 inhibitors for the treatment of chronic obstructive pulmonary disease” (J Med Chem, 2011)
Converted amounts (≈) assume the structure as drawn.

Experiments:
[1] = Metabolic stability in human liver microsomes assessed as phase II glucuronidation in the presence of uridine diphosphate glucuronic acid and absence of NADPH; format: ADME, Microsome; conditions: read-out: Stability
How it was run: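 Human liver microsomes incubated with the cofactor UDPGA and without NADPH, to assess phase II glucuronidation.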

[2] = Metabolic stability in human liver microsomes; format: ADME, Microsome; conditions: read-out: Stability
Rattus norvegicus = species: Rattus norvegicus; experiment: Unbound clearance in rat; format: ADME, organism-based; conditions: in vivo
[3] = Intrinsic clearance in rat liver microsomes; format: ADME, Microsome; conditions: read-out: CLH
[4] = Half life in rat at 1 mg/kg, iv; format: ADME, organism-based; set-up: dose 1 mg/kg, route intravenous; conditions: in vivo
How it was run: (§1)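 Intravenous pharmacokinetics in rats from a 1 mg/kg dose; blood sampled.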

[5] = Volume of distribution at steady state in rat at 1 mg/kg, iv; format: ADME, organism-based; set-up: dose 1 mg/kg, route intravenous; conditions: in vivo, read-out: Vdss
[6] = Oral bioavailability in rat at 3 mg/kg; format: ADME, organism-based; conditions: in vivo
How it was run: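 Oral pharmacokinetics in rats from a 3 mg/kg dose.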

[7] = Clearance in rat at 1 mg/kg, iv; format: ADME, organism-based; set-up: dose 1 mg/kg, route intravenous; conditions: in vivo; how it was run: as §1
[8] = Solubility in simulated lung fluid; format: physicochemical
[9] = Drug metabolism in dog liver microsomes; format: ADME, Canis lupus familiaris, Microsome
[10] = Oral bioavailability in rat at 0.5 mg/kg; format: ADME, organism-based; conditions: in vivo
How it was run: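 Oral pharmacokinetics in rats from a 0.5 mg/kg dose; blood sampled.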

Canis familiaris = species: Canis familiaris; experiment: Unbound clearance in dog; format: ADME, organism-based, Canis lupus familiaris; conditions: in vivo
[11] = Lipophilicity, log D of the compound; format: physicochemical; conditions: octanol/water
[12] = Dissociation constant, pKa of the compound; format: physicochemical
[13] = Aqueous solubility of the compound; format: physicochemical
[14] = Half life in dog at 0.5 mg/kg, iv; format: ADME, organism-based, Canis lupus familiaris; set-up: dose 0.5 mg/kg, route intravenous; conditions: in vivo
How it was run: (§2)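 Intravenous pharmacokinetics in dogs from a 0.5 mg/kg dose; blood sampled.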

[15] = Volume of distribution at steady state in dog at 0.5 mg/kg, iv; format: ADME, organism-based, Canis lupus familiaris; set-up: dose 0.5 mg/kg, route intravenous; conditions: in vivo, read-out: Vdss
[16] = Clearance in dog at 0.5 mg/kg, iv; format: ADME, organism-based, Canis lupus familiaris; set-up: dose 0.5 mg/kg, route intravenous; conditions: in vivo; how it was run: as §2
Liver microsomes [17] = experiment: Drug metabolism in human liver microsomes; format: ADME, Microsome
Liver microsomes [18] = experiment: Drug metabolism in rat liver microsomes; format: ADME, Microsome

Row | microsomal CLint [1] [µL/min/mg] | microsomal CLint [2] [µL/min/mg] | SMILES | other results
1 | 264 |  | CSCC(C)(C)c1cc(NC(=O)NCc2ccccc2Sc2ccc3nnc(-c4ccccc4SCCO)n3c2)n(-c2ccc(O)c(Cl)c2)n1 | 
2 |  | > 320 | CC(C)c1nnc2ccc(Sc3ccccc3CNC(=O)Nc3cc(C(C)(C)C)nn3-c3ccccc3)cn12 | 
3 |  | > 320 | CC(C)(C)c1cc(NC(=O)NCc2ccccc2Sc2ccc3nnc(-c4ccccc4OCCO)n3c2)n(-c2cccc(O)c2)n1 | 
4 | 2 | > 440 | CSC(C)(C)c1cc(NC(=O)NCc2ccccc2Sc2ccc3nnc(C(C)C)n3c2)n(-c2cccc(O)c2)n1 | CL free (Rattus norvegicus): > 9600 mL/min/kg; microsomal CLint [3]: 200 µL/min/mg; half-life [4]: 1 h; Vd [5]: 0.9 L/kg; bioavailability [6]: < 5%; clearance [7]: 77 mL/min/kg
5 |  |  | C[C@@H]1C[C@H]2[C@@H]3C[C@H](F)C4=CC(=O)C=C[C@]4(C)[C@@]3(F)[C@@H](O)C[C@]2(C)[C@@]1(O)C(=O)SCF [FLUTICASONE] | solubility [8]: 0.5 µg/mL (≈ 1.12 µM)
6 | 310 | > 440 | CSCC(C)(C)c1cc(NC(=O)NCc2ccccc2Sc2ccc3nnc(-c4ccccc4OCCO)n3c2)n(-c2ccc(O)c(Cl)c2)n1 | 
7 | 11 | 304 | CSc1ccccc1-c1nnc2ccc(Sc3ccccc3CNC(=O)Nc3cc(C(C)(C)C)nn3-c3cccc(O)c3)cn12 | 
8 | 130 | 202 | CC(C)(C)c1cc(NC(=O)NCc2ccccc2Sc2ccc3nnc(-c4ccccc4OCCO)n3c2)n(-c2ccc(O)c(Cl)c2)n1 | 
9 | 205 | > 347 | CC(C)(C)c1cc(NC(=O)NCc2ccccc2Sc2ccc3nnc(-c4ccccc4SCCO)n3c2)n(-c2ccc(O)c(Cl)c2)n1 [PF-03715455] | Drug metabolism [9]: Active; CL free (Rattus norvegicus): 33000 mL/min/kg; bioavailability [10]: < 5%; CL free (Canis familiaris): 15000 mL/min/kg; logD [11]: > 4.1; pKa [12]: 7.45; solubility [13]: < 100 µg/mL; half-life [4]: 1 h; Vd [5]: 0.19 L/kg; half-life [14]: 0.5 h; Vd [15]: 0.06 L/kg; clearance [16]: 13.1 mL/min/kg; Drug metabolism (Liver microsomes [17]): Active; Drug metabolism (Liver microsomes [18]): Active; clearance [7]: 33.8 mL/min/kg
10 | 8 | > 287 | CC(C)(C)c1cc(NC(=O)NCc2ccccc2Sc2ccc3nnc(-c4ccccc4O)n3c2)n(-c2cccc(OCCO)c2)n1 | solubility [8]: 1 µg/mL (≈ 1.54 µM)
11 | 1.7 | > 320 | CSC(C)(C)c1cc(NC(=O)NCc2ccccc2Sc2ccc3nnc(C(C)C)n3c2)n(-c2ccccc2)n1 | 
12 | 4 | > 440 | CC(C)(C)c1cc(NC(=O)NCc2ccccc2Sc2ccc3nnc(-c4ccccc4SCCO)n3c2)n(-c2cccc(O)c2)n1 | 
13 |  | 279 | Cc1ccc(-n2nc(C(C)(C)C)cc2NC(=O)NCc2ccccc2Sc2ccc3nnc(-c4ccccc4O)n3c2)cc1 | 
14 | 43 | > 440 | Cc1ccc(-n2nc(C(C)(C)C)cc2NC(=O)NCc2ccccc2Sc2ccc3nnc(-c4cc(O)ccc4Cl)n3c2)cc1 | 
15 | 53 | > 285 | CC(C)(C)c1cc(NC(=O)NCc2ccccc2Sc2ccc3nnc(-c4cc(O)ccc4Cl)n3c2)n(-c2cccc(OCCO)c2)n1 | 
16 | 155 | > 287 | CC(C)c1nnc2ccc(Sc3ccccc3CNC(=O)Nc3cc(C(C)(C)C)nn3-c3ccc(O)c(Cl)c3)cn12 | 
17 |  | > 440 | CC(C)(C)c1cc(NC(=O)NCc2ccccc2Sc2ccc3nnc(-c4ccccc4OCCO)n3c2)n(-c2ccc(O)c(F)c2)n1 | 
18 |  | 385 | CC(C)c1nnc2ccc(Sc3ccccc3CNC(=O)Nc3cc(C(C)(C)C)nn3-c3cccc(O)c3)cn12 | 
19 |  | 196 | CC(C)c1nnc2ccc(Sc3ccccc3CNC(=O)Nc3cc(C(C)(C)C)nn3-c3ccc(O)cc3)cn12 | 
20 | 70 | 232 | CC(C)(C)c1cc(NC(=O)NCc2ccccc2Sc2ccc3nnc(-c4ccccc4OCCO)n3c2)n(-c2ccc(Cl)c(O)c2)n1 | 
21 | 27 | > 440 | CSCC(C)(C)c1cc(NC(=O)NCc2ccccc2Sc2ccc3nnc(-c4ccccc4O)n3c2)n(-c2ccccc2)n1 | 
22 |  | 132 | Cc1ccc(-n2nc(C(C)(C)C)cc2NC(=O)NCc2ccccc2Sc2ccc3nnc(-c4ccc(O)cc4Cl)n3c2)cc1 | 
23 | 41 | 126 | Cc1cccc(-n2nc(C(C)(C)C)cc2NC(=O)NCc2ccccc2Sc2ccc3nnc(-c4cccc(Cl)c4O)n3c2)c1 | 
24 | 66 | 303 | CC(C)c1nnc2ccc(Sc3ccccc3CNC(=O)Nc3cc(C(C)(C)C)nn3-c3ccc(Cl)c(O)c3)cn12 | 
25 | 47 | > 216 | CSCC(C)(C)c1cc(NC(=O)NCc2ccccc2Sc2ccc3nnc(-c4cc(O)ccc4Cl)n3c2)n(-c2cccc(OCCO)c2)n1 | 
